ChEMBL document CHEMBL1134050, “Phenyl benzenesulfonamides are novel and selective 5-HT6 antagonists: identification of N-(2,5-dibromo-3-fluorophenyl)-4-methoxy-3-piperazin-1-ylbenzenesulfonamide (SB-357134)” (Bioorg Med Chem Lett, 2001)

What was measured:
[1] = molecular target: 5-hydroxytryptamine receptor 6 (Homo sapiens, UniProt P50406); assay: Binding affinity against human 5-hydroxytryptamine 6 receptor
[2] = molecular target: 5-hydroxytryptamine receptor 1D (Homo sapiens, UniProt P28221); assay: Compound was evaluated for binding affinity against human cloned 5-hydroxytryptamine 1D receptor in CHO cells using [3H]5-HT as the radioligand; assay type: cell-based
Sequence of 5-hydroxytryptamine receptor 1D (P28221 whole entry): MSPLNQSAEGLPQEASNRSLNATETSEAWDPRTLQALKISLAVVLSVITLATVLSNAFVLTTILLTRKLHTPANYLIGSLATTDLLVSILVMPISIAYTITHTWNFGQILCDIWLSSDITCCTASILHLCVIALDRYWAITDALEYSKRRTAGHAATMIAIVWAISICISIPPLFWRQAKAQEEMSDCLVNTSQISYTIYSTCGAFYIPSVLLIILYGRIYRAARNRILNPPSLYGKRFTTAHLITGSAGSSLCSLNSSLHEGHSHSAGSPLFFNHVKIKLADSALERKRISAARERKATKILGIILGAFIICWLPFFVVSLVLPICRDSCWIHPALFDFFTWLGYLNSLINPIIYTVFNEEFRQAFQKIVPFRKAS

[3] = molecular target: 5-hydroxytryptamine receptor 2B (Homo sapiens, UniProt P41595); assay: Compound was evaluated for binding affinity against human cloned 5-HT2B receptor in HEK 293 cells using [3H]5-HT as the radioligand; assay type: cell-based, HEK293
Sequence of 5-hydroxytryptamine receptor 2B (P41595 whole entry): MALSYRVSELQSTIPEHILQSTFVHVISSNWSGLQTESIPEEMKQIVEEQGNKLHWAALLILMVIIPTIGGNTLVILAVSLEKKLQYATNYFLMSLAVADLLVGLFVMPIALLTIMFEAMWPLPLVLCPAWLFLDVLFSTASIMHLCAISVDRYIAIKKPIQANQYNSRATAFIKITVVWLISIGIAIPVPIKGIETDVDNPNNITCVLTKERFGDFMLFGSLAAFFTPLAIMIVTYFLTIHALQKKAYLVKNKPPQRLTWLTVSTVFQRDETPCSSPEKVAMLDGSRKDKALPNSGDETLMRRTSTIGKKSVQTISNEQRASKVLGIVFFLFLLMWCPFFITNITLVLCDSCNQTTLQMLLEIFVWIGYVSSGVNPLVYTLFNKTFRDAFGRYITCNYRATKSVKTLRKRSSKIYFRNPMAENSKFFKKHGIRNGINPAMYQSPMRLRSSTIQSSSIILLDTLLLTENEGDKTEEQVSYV
Summary of the method: (§1)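 Radioligand binding to human cloned receptors: 5-HT1A in HEK 293 cells with [3H]-8-OH-DPAT; 5-HT1B and 5-HT1E in CHO cells with [3H]-5-HT; 5-HT2B in HEK 293 cells with [3H]-5-HT; D2 and D3 in CHO cells with [125I]-iodosulpride. Values are the mean of at least two determinations, each within 0.2 log unit of the mean.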

[4] = molecular target: T1, Alpha-1B adrenergic receptor (Homo sapiens, UniProt P35368); assay: Compound was evaluated for binding affinity against Alpha-1B adrenergic receptor
T1 sequence (P35368 whole entry): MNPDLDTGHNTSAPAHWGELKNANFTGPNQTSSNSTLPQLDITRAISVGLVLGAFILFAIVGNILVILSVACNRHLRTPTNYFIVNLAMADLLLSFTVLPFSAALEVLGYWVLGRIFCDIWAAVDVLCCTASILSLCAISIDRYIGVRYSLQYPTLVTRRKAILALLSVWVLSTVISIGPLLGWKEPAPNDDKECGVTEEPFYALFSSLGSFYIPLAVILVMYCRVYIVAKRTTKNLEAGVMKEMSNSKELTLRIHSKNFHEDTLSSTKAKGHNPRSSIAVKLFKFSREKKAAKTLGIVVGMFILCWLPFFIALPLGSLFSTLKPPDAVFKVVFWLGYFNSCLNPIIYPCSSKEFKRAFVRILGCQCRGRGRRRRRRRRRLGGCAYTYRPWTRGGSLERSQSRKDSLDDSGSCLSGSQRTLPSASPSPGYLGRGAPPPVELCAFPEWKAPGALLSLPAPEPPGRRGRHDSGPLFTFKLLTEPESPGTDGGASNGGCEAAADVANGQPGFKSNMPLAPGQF

[5] = molecular target: T2, 5-hydroxytryptamine receptor 1A (Homo sapiens, UniProt P08908); assay: Compound was evaluated for binding affinity against human cloned 5-hydroxytryptamine 1A receptor in HEK 293 cells using [3H]8-OH-DPAT as the radioligand; assay type: cell-based, HEK293; summary of the method: as §1
T2 sequence (P08908 whole entry): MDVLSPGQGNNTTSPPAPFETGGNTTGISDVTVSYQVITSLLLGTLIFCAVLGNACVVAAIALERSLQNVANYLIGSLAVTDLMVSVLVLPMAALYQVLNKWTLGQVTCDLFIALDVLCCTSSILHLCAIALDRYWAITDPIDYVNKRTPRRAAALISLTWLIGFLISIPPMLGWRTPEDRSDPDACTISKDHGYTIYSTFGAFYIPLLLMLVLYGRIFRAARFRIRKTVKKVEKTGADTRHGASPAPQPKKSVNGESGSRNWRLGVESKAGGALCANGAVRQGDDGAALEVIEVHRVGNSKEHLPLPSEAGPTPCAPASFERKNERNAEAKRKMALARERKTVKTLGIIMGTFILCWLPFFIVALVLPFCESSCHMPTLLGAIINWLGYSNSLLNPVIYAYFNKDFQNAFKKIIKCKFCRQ

[6] = Bioavailability in rat (dose 3 mg/kg in 1% methylcellulose ); assay type: ADME, organism-based; details: in vivo
Summary of the method: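 Oral suspension dose of 3 mg/kg in 1% methylcellulose (v/v) aq to rats (n=3). Blood levels were measured by LC/MS/MS to derive AUC/dose and bioavailability.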

[7] = molecular target: 5-hydroxytryptamine receptor 1B (Homo sapiens, UniProt P28222); assay: Compound was evaluated for binding affinity against human cloned 5-hydroxytryptamine 1B receptor in CHO cells using [3H]5-HT as the radioligand; assay type: cell-based; summary of the method: as §1
Sequence of 5-hydroxytryptamine receptor 1B (P28222 whole entry): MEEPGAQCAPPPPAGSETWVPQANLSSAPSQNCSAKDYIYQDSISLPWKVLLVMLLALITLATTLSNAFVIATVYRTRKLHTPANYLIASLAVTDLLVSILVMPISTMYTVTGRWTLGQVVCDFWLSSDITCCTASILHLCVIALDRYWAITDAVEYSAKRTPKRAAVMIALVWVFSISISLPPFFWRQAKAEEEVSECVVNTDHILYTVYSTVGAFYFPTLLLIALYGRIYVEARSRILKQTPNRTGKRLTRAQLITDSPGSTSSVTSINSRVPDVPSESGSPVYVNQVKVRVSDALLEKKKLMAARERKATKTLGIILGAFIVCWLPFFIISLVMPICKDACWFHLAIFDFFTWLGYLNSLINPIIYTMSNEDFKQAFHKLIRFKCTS

[8] = molecular target: T3, 5-hydroxytryptamine receptor 1F (Homo sapiens, UniProt P30939); assay: Compound was evaluated for binding affinity against human cloned 5-hydroxytryptamine 1F receptor in CHO cells using [3H]-5-HT as the radioligand; assay type: cell-based
T3 sequence (P30939 whole entry): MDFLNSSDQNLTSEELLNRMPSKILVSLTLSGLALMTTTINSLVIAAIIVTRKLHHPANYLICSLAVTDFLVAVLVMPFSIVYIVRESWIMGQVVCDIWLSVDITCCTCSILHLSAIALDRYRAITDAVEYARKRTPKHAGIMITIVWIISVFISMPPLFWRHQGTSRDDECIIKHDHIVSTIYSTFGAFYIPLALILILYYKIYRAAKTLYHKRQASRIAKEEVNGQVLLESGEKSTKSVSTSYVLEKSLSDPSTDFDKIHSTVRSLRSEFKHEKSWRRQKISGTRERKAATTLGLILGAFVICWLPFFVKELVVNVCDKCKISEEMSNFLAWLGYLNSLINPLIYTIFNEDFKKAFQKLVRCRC

[9] = Plasma Clearance measured at steady-state following iv infusion at 0.6 mg/kg/h in rats; assay type: ADME, organism-based; design: route intravenous; details: rat, 0.6 mg/kg/h infusion
[10] = molecular target: T4, 5-hydroxytryptamine receptor 2C (Homo sapiens, UniProt P28335); assay: Compound was evaluated for binding affinity against human cloned 5-hydroxytryptamine 2C receptor in HEK 293 cells using [3H]mesulergine as the radioligand; assay type: cell-based, HEK293
T4 sequence (P28335 whole entry): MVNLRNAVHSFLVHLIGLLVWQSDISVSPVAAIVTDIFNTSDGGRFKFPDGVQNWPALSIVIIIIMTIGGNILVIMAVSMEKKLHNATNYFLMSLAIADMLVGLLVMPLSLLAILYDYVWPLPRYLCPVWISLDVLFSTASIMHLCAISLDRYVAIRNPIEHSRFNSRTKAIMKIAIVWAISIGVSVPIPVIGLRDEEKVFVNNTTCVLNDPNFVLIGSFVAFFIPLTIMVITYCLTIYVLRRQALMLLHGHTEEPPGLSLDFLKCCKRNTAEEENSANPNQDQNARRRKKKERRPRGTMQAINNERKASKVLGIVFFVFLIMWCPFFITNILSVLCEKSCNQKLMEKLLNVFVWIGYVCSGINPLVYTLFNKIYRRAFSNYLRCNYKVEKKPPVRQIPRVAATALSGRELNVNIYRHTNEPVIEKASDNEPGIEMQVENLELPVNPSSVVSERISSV

[11] = molecular target: 5-hydroxytryptamine receptor 1E (Homo sapiens, UniProt P28566); assay: Compound was evaluated for binding affinity against human cloned 5-hydroxytryptamine 1E receptor in CHO cells using [3H]5-HT as the radioligand; assay type: cell-based; summary of the method: as §1
Sequence of 5-hydroxytryptamine receptor 1E (P28566 whole entry): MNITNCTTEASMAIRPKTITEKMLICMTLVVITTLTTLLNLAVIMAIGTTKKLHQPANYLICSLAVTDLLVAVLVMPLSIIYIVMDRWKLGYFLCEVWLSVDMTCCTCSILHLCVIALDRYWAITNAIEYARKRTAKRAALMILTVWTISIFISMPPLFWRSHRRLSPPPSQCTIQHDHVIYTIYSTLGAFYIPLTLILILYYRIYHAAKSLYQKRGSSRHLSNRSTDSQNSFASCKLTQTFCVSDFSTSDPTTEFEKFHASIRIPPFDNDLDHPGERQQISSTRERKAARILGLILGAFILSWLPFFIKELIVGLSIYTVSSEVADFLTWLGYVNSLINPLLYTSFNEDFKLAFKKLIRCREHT

Rattus norvegicus = species: Rattus norvegicus; assay: Blood: Brain distribution ratio is determined in rat; assay type: ADME, organism-based
Summary of the method: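 Rats received iv infusion for 8 h, and the brain:blood ratio was taken at steady state.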

D(3) dopamine receptor = D(3) dopamine receptor (Homo sapiens, UniProt P35462); assay: Compound was evaluated for binding affinity against Dopamine receptor D3 in CHO cells using [125I]iodosulpiride as the radioligand; assay type: cell-based; summary of the method: as §1
Sequence of D(3) dopamine receptor (P35462 whole entry): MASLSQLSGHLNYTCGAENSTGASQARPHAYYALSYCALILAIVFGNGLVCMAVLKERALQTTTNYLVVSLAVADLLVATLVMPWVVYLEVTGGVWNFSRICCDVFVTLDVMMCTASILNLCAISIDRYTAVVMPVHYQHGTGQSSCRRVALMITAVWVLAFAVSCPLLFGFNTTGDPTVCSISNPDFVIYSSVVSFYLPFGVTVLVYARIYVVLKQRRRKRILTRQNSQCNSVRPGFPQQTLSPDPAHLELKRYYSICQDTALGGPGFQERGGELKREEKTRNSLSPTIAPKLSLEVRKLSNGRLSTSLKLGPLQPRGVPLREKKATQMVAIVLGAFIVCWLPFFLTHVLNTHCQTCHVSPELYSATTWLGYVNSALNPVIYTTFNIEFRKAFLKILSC

[12] = molecular target: 5-hydroxytryptamine receptor 2A (Homo sapiens, UniProt P28223); assay: Compound was evaluated for binding affinity against human cloned 5-hydroxytryptamine 2A receptor in HEK 293 cells using [3H]ketanserin as the radioligand; assay type: cell-based, HEK293
Sequence of 5-hydroxytryptamine receptor 2A (P28223 whole entry): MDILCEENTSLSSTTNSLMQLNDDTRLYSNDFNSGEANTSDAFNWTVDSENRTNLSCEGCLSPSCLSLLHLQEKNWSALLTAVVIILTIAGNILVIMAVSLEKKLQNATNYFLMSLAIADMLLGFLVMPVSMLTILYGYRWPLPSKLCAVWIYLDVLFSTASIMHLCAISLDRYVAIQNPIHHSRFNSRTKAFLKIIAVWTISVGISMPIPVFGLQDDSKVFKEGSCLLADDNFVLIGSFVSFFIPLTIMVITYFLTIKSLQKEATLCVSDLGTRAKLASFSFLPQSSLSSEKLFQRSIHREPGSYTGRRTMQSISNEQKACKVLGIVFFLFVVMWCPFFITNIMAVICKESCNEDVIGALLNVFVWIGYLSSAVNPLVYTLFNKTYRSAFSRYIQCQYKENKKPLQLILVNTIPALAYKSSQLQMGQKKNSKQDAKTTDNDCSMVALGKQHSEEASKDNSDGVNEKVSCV

[13] = molecular target: 5-hydroxytryptamine receptor 4 (Homo sapiens, UniProt Q13639); assay: Compound was evaluated for the binding affinity against human cloned 5-hydroxytryptamine 4 receptor in HeLa cells using [3H]-LSD as the radioligand; assay type: cell-based
Sequence of 5-hydroxytryptamine receptor 4 (Q13639 whole entry): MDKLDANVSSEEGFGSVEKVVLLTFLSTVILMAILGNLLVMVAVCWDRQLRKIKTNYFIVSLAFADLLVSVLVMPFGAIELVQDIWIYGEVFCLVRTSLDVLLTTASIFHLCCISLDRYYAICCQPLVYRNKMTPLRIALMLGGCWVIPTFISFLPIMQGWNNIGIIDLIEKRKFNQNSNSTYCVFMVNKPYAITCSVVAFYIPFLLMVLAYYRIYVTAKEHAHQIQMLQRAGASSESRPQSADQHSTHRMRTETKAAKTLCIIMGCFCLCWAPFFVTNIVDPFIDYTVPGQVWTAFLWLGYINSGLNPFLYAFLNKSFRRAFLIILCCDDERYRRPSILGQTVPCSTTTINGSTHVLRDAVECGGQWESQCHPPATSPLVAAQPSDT

D(2) dopamine receptor = D(2) dopamine receptor (Homo sapiens, UniProt P14416); assay: Compound was evaluated for binding affinity against Dopamine receptor D2 in CHO cells using [125I]iodosulpiride as the radioligand; assay type: cell-based; summary of the method: as §1
Sequence of D(2) dopamine receptor (P14416 whole entry): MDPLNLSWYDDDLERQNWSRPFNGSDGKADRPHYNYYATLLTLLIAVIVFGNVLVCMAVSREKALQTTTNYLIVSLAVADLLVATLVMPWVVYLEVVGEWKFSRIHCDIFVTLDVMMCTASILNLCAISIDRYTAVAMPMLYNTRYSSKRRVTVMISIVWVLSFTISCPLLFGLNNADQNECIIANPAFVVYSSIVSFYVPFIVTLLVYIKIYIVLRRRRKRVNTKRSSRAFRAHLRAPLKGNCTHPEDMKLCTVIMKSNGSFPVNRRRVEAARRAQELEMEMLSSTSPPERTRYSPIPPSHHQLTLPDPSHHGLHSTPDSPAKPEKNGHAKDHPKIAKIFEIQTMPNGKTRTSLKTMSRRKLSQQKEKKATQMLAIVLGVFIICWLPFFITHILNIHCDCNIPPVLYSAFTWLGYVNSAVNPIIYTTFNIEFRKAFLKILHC

[14] = molecular target: 5-hydroxytryptamine receptor 7 (Homo sapiens, UniProt P34969); assay: Compound was evaluated for binding affinity against human cloned 5-hydroxytryptamine 7 receptor in HEK 293 cells using [3H]5-CT as the radioligand (n=3); assay type: cell-based, HEK293
Sequence of 5-hydroxytryptamine receptor 7 (P34969 whole entry): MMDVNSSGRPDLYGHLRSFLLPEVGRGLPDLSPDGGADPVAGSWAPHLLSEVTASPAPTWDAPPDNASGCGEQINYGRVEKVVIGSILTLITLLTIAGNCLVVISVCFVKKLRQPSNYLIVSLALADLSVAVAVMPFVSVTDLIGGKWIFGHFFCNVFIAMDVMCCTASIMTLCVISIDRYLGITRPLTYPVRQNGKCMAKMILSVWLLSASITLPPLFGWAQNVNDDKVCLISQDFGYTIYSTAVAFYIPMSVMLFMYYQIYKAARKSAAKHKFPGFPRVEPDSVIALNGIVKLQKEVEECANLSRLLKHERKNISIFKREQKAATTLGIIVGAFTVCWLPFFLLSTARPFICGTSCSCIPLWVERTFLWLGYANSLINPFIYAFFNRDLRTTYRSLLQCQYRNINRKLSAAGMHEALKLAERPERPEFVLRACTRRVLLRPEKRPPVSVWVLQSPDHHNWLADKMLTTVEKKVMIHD

Sequence of 5-hydroxytryptamine receptor 6 (P50406 whole entry): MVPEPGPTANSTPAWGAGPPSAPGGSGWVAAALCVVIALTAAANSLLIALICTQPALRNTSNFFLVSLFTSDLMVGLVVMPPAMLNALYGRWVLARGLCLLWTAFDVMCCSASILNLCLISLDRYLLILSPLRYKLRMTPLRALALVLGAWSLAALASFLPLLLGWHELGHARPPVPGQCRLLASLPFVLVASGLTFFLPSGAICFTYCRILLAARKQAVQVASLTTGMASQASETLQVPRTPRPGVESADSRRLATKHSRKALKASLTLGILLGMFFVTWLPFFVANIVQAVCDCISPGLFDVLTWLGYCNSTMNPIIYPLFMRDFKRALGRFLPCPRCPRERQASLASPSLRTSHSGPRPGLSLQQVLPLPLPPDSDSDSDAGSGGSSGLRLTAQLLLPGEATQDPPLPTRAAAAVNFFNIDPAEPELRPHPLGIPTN

COc1ccc(S(=O)(=O)N2c3ccccc3CC2(C)C)cc1N1CCNCC1
Ki [1]: 0.794 nM

COc1ccc(S(=O)(=O)N2CCCc3c(Cl)cc(Cl)cc32)cc1N1CCNCC1
Ki [1]: 0.794 nM

COc1ccc(S(=O)(=O)N2CCCc3cc(Br)ccc32)cc1N1CCNCC1
Ki [1]: 3.16 nM

COc1ccc(S(=O)(=O)Nc2cc(Br)cc(Cl)c2Br)cc1N1CCNCC1
Ki [1]: 3.98 nM

COc1ccc(S(=O)(=O)Nc2cc(I)ccc2C)cc1N1CCNCC1
Ki [1]: 0.794 nM

COc1ccc(S(=O)(=O)Nc2cc([N+](=O)[O-])ccc2C)cc1N1CCNCC1
Ki [1]: 20 nM

COc1ccc(Cl)cc1NS(=O)(=O)c1ccc(OC)c(N2CCNCC2)c1
Ki [1]: 1.26 nM

COc1ccc(S(=O)(=O)Nc2cc(Br)ccc2Br)cc1N1CCNCC1
Ki [2]: > 1580 nM | Ki [1]: 1 nM | Ki [3]: > 3160 nM | Ki [4]: > 2000 nM | Ki [5]: > 3160 nM | bioavailability [6]: 20% | Ki [7]: > 5010 nM | Ki [8]: > 10000 nM | clearance [9]: 43 mL/min/kg | Ki [10]: > 5010 nM | Ki [11]: > 10000 nM | Distribution ratio (Rattus norvegicus): 0.38 | Ki (D(3) dopamine receptor): > 5010 nM | Ki [12]: > 10000 nM | Ki [13]: 3160 nM | Ki (D(2) dopamine receptor): > 10000 nM

COc1ccc(S(=O)(=O)Nc2cccc(Br)c2)cc1N1CCNCC1
Ki [1]: 1.26 nM

COc1ccc(S(=O)(=O)Nc2ccc(Cl)c(Cl)c2)cc1N1CCNCC1
Ki [1]: 2.51 nM

COc1ccc(S(=O)(=O)Nc2cc(Br)cc(F)c2Cl)cc1N1CCNCC1
Ki [1]: 3.16 nM

COc1ccc(S(=O)(=O)Nc2cc(Br)cc(Br)c2Br)cc1N1CCNCC1
Ki [1]: 2.51 nM

COc1ccc(S(=O)(=O)Nc2ccccc2C(C)C)cc1N1CCNCC1
Ki [1]: 1 nM | clearance [9]: 52 mL/min/kg

COc1ccc(S(=O)(=O)Nc2cc(Br)cc(Br)c2Cl)cc1N1CCNCC1
Ki [1]: 2.51 nM

COc1ccc(S(=O)(=O)Nc2cc(Cl)cc(Cl)c2Br)cc1N1CCNCC1
Ki [1]: 3.16 nM

COc1ccc(S(=O)(=O)Nc2ccccc2Br)cc1N1CCNCC1
Ki [1]: 1.58 nM | clearance [9]: 60 mL/min/kg | Distribution ratio (Rattus norvegicus): 0.24

COc1ccc(S(=O)(=O)N2CCc3cc(C)c(C(F)(F)F)cc32)cc1N1CCNCC1
Ki [1]: 3.98 nM | clearance [9]: 73 mL/min/kg | Distribution ratio (Rattus norvegicus): 0.41

COc1ccc(S(=O)(=O)Nc2cc(Br)cc(Br)c2)cc1N1CCNCC1
Ki [1]: 0.501 nM

COc1cc(Cl)c(C)cc1NS(=O)(=O)c1ccc(OC)c(N2CCNCC2)c1
Ki [1]: 2 nM

COc1ccc(C(F)(F)F)cc1NS(=O)(=O)c1ccc(OC)c(N2CCNCC2)c1
Ki [1]: 3.98 nM

COc1ccc(S(=O)(=O)Nc2ccc(I)cc2)cc1N1CCNCC1
Ki [1]: 2 nM

COc1ccc(S(=O)(=O)N2CCc3cccc(Cl)c3C2)cc1N1CCNCC1
clearance [9]: 83 mL/min/kg

COc1ccc(S(=O)(=O)Nc2cc(Cl)c(Cl)cc2Cl)cc1N1CCNCC1
Ki [1]: 5.01 nM

COc1ccc(S(=O)(=O)N2CCc3cc(I)ccc32)cc1N1CCNCC1
Ki [1]: 3.98 nM

COc1ccc(S(=O)(=O)N2CCc3c(Cl)ccc(Cl)c3C2)cc1N1CCNCC1
clearance [9]: 76 mL/min/kg

COc1ccc(S(=O)(=O)Nc2cc(F)cc(F)c2Cl)cc1N1CCNCC1
Ki [1]: 31.6 nM

COc1ccc(S(=O)(=O)Nc2ccc(Cl)cc2C(F)(F)F)cc1N1CCNCC1
Ki [1]: 25.1 nM

COc1ccc(S(=O)(=O)Nc2cccc(I)c2)cc1N1CCNCC1
Ki [1]: 0.501 nM | clearance [9]: 58 mL/min/kg | Distribution ratio (Rattus norvegicus): 0.13

COc1ccc(S(=O)(=O)Nc2cc(Cl)cc(Br)c2Cl)cc1N1CCNCC1
Ki [1]: 2 nM

COc1ccc(S(=O)(=O)Nc2c(F)cc(Br)cc2F)cc1N1CCNCC1
Ki [1]: 158 nM

COc1ccc(S(=O)(=O)Nc2cc(Br)cc(Br)c2F)cc1N1CCNCC1
Ki [1]: 2.51 nM

COc1ccc(S(=O)(=O)Nc2cccc(Cl)c2)cc1N1CCNCC1
Ki [1]: 1.26 nM

COc1ccc(S(=O)(=O)Nc2cc(Br)cc(Cl)c2Cl)cc1N1CCNCC1
Ki [1]: 3.98 nM

COc1ccc(S(=O)(=O)Nc2ccc(C)cc2Br)cc1N1CCNCC1
Ki [1]: 7.94 nM

COc1ccc(S(=O)(=O)N2CCCc3ccc(Br)cc32)cc1N1CCNCC1
Ki [1]: 0.316 nM

COc1ccc(S(=O)(=O)N2CCc3ccc(I)cc32)cc1N1CCNCC1
Ki [2]: 200 nM | Ki [1]: 0.316 nM | Ki [3]: 631 nM | Ki [4]: 1000 nM | Ki [5]: 501 nM | Ki [7]: 1260 nM | Ki [8]: > 7940 nM | Ki [10]: 631 nM | Ki [11]: > 10000 nM | Ki (D(3) dopamine receptor): 1000 nM | Ki [12]: > 3980 nM | Ki [13]: 3980 nM | Ki [14]: 0.316 nM | Ki (D(2) dopamine receptor): 2510 nM
